From article PMC5073817 (ACS chemical neuroscience, 2016)
Entries after “also recorded” stand apart in the source; their conditions may differ. Like-named read-outs stand apart in the source and are kept apart here. Marks after values point to notes of the source that are not given here.

Assays:
6-OHDA lesion models = conditions: various 6-OHDA lesion models; cited from earlier work
mGlu4 = mGlu4 (Rattus norvegicus, UniProt P31423); experiment: Glutamate concentration-response curve shift in cells expressing mGlu4 alone; assay type: cell-based; conditions: for fold shift of glutamate CRC / glutamate pEC50 in presence of PAM: mGlu4 alone
mGlu4, sequence (P31423 33-912): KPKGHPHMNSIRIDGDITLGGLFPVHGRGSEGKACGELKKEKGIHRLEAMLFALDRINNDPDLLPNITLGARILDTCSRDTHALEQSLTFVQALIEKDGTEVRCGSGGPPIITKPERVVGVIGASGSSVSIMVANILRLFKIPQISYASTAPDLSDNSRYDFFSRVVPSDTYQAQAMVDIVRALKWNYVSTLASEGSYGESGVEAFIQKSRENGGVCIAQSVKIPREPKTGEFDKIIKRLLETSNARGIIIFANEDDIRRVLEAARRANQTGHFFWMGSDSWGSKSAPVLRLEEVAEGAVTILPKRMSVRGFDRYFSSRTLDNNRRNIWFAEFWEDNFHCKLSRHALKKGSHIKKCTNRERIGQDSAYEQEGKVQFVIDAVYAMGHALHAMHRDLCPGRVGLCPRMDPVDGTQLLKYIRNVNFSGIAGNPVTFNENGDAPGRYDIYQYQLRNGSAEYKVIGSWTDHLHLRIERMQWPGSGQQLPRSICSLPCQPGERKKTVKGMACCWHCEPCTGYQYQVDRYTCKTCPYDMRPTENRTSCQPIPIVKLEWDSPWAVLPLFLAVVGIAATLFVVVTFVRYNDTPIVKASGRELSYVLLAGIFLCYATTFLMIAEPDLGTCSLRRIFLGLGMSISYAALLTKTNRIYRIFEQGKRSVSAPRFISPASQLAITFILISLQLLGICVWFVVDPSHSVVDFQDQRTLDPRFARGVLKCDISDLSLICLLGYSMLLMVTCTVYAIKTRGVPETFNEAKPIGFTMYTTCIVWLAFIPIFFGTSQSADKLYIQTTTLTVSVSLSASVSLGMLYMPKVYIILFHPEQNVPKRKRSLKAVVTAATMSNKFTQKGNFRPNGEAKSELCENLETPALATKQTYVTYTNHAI

mGlu2/4 = experiment: Glutamate concentration-response curve shift in cells expressing mGlu2 and mGlu4; assay type: cell-based, rat; conditions: for effect on the glutamate CRC: cells expressing mGlu2 and mGlu4; for fold shift of glutamate CRC / glutamate pEC50 in presence of PAM: mGlu2/4 cells
mGlu4 homomers = mGlu4 homomers (Rattus norvegicus, UniProt P31423); experiment: CODA-RET assay, mGlu4_L1/mGlu4_L2; assay type: cell-based; conditions: for max response (BRET) in presence of PAM: mGlu4_L1/mGlu4_L2, L-AP4; for potentiation of L-AP4 responses: mGlu4 labeled with L1 or L2
mGlu4 homomers, sequence (P31423 33-912): as above
mGlu4 homomers, sequence (P31423 33-912): as above
Summary of the method: (§1)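 HEK-293T cells were PEI-transfected with HA-tagged rat mGlu constructs bearing luciferase fragments, plus Gαi-mVenus, Gβ1 and Gγ2. Plasmid ratios were 4:4:1:1:1 for mGlu4-L1/mGlu4-L2 homomers and 4:8:1:1:1 for mGlu4-L1/mGlu2-L2 heteromers. At 48 h, about 200 000 cells/well in PBS were stimulated 5 min at 37 °C with L-AP4 with or without increasing compound. Coelenterazine H (5 µM) was added, read 2 min later; BRET ratio = 510–540 nm over 485 nm.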

mGlu2/4 heteromers = mGlu2/4 heteromers (Rattus norvegicus, UniProt P31423); experiment: CODA-RET assay, mGlu4_L1/mGlu2_L2; assay type: cell-based; conditions: for max response (BRET) in presence of PAM: L-AP4; for potentiation of L-AP4 responses: mGlu4_L1 and mGlu2_L2 coexpressed
mGlu2/4 heteromers, sequence (P31423 33-912): as above
mGlu2/4 heteromers, sequence (P31421 19-872 partner): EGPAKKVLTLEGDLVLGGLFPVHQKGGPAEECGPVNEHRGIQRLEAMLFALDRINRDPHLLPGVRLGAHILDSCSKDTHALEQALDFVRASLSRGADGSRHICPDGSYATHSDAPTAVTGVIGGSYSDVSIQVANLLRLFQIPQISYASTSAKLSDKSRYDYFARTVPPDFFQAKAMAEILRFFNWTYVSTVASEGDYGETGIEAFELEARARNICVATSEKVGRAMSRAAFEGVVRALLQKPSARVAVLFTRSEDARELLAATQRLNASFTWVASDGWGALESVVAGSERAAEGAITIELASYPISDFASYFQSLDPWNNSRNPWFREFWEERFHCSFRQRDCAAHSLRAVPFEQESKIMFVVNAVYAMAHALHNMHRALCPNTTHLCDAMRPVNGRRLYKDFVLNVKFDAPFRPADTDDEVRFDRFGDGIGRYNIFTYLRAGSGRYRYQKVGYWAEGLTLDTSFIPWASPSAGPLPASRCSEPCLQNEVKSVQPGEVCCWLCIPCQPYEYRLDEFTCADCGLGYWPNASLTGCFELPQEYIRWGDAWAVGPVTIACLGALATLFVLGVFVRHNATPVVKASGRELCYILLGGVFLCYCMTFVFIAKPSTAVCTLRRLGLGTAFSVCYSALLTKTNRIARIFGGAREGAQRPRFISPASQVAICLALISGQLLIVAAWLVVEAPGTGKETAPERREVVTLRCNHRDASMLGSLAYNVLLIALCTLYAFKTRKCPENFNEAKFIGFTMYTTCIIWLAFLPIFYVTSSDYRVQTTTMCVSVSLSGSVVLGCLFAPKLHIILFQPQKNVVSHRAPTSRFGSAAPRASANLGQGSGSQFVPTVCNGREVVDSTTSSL
Summary of the method: as §1

[1] = test system: mGlu2 coexpressed with mGlu4; conditions: cited from earlier work
human mGlu4 = human mGlu4 (Homo sapiens, UniProt Q14833); experiment: Gqi5-mediated calcium mobilization assay, human mGlu4/Gqi5/CHO cells; assay type: cell-based; conditions: absence of glutamate
human mGlu4, sequence (Q14833 33-912): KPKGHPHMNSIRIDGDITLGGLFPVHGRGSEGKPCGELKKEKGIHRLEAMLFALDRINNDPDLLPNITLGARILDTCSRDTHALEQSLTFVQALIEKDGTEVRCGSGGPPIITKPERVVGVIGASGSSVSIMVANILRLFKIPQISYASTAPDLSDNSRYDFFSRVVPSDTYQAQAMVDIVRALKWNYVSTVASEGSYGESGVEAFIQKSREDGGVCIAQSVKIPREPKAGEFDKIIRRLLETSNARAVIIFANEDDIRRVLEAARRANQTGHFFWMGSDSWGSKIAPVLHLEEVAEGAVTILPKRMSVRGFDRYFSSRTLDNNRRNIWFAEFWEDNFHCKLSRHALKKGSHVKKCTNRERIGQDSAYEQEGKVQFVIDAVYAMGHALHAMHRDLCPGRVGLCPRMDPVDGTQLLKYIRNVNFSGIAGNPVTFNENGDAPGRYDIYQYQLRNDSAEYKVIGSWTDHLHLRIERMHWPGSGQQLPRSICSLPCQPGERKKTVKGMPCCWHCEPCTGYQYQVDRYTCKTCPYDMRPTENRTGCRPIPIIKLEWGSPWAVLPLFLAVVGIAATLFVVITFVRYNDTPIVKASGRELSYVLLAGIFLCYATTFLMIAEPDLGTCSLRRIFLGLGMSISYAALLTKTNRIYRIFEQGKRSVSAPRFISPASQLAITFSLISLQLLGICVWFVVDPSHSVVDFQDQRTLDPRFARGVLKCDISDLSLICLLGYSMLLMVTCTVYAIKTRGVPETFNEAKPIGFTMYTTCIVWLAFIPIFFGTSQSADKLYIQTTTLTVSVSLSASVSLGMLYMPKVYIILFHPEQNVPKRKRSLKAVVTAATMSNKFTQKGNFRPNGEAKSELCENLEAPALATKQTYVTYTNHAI

rat mGlu4 = rat mGlu4 (Rattus norvegicus, UniProt P31423); experiment: GIRK/thallium flux assay, rat mGlu4/HEK/GIRK cells; assay type: cell-based
rat mGlu4, sequence (P31423 33-912): as the sequence (P31423 33-912) above
Summary of the method: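 Polyclonal HEK/GIRK cells stably expressing rat mGlu4 (pIRESpuro3, puromycin-selected) were loaded with 330 nM final FluoZin-2 AM in HBSS/20 mM HEPES pH 7.4 for 1 h at room temperature. Thallium flux was read kinetically at room temperature. EC50 came from four-parameter logistic fits; three determinations in triplicate, mean ± SEM.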

[2] = test system: haloperidol-induced catalepsy; experiment: Haloperidol-induced catalepsy; assay type: in vivo, Sprague–Dawley rats; conditions: oral, catalepsy assessed 30 min after dosing
[3] = Plasma and brain exposure time course after 30 mg/kg dose; assay type: in vivo; conditions: rat
[4] = test system: rotarod motor performance; experiment: Rotarod test; assay type: in vivo, rats; conditions: doses up to 100 mg/kg p.o., tested 30 min later
Summary of the method: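 Rats were pre-trained on the rotarod, then given vehicle or test compound at 10, 30, 56.6 or 100 mg/kg p.o. (10 mL/kg). Motor performance was tested 30 min after dosing.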

[5] = test system: unilateral 6-OHDA lesion forelimb asymmetry; experiment: 6-OHDA lesion-induced forelimb asymmetry; assay type: in vivo, rats
[6] = cited from earlier work
[7] = test system: haloperidol-induced catalepsy; conditions: 56.6 mg/kg p.o.; previously demonstrated; cited from earlier work
[8] = CODA-RET, labeled mGlu2 and mGlu4 coexpressed

## Cc1ccnc(Nc2nc(-c3cn[nH]c3)c(C)s2)n1 [ADX88178]
6-OHDA lesion models
  potentiation of the effects of subthreshold doses of L-DOPA: potentiate the effects of subthreshold doses of L-DOPA

## NC(=O)[C@@H]1CCCC[C@@H]1C(=O)Nc1ccc(Cl)c(Cl)c1 [Lu AF21934]
mGlu4; PAM concentration −4.5 (log)
  fold shift of glutamate CRC: 4.2 ± 0.42
  glutamate pEC50 in presence of PAM: 5.43 ± 0.08 ^b
mGlu4; PAM concentration −5 (log)
  fold shift of glutamate CRC: 3.8 ± 0.21 ^c
  glutamate pEC50 in presence of PAM: 5.39 ± 0.06 ^b
mGlu4; PAM concentration −5.5 (log)
  fold shift of glutamate CRC: 3.2 ± 0.28 ^c
  glutamate pEC50 in presence of PAM: 5.32 ± 0.07 ^b
mGlu4; PAM concentration −6 (log)
  fold shift of glutamate CRC: 2.1 ± 0.17
  glutamate pEC50 in presence of PAM: 5.14 ± 0.07 ^b
mGlu4; PAM concentration −6.5 (log)
  fold shift of glutamate CRC: 1.6 ± 0.09 ^c
  glutamate pEC50 in presence of PAM: 5.00 ± 0.04 ^b
mGlu4; PAM concentration −7 (log)
  fold shift of glutamate CRC: 1.5 ± 0.12
  glutamate pEC50 in presence of PAM: 4.99 ± 0.07 ^b
mGlu4; PAM concentration −8 (log)
  fold shift of glutamate CRC: 1.1 ± 0.03
  glutamate pEC50 in presence of PAM: 4.85 ± 0.03
mGlu2/4
  effect on the glutamate CRC: induced a leftward shift in the glutamate CRC
mGlu2/4; PAM concentration −4.5 (log)
  fold shift of glutamate CRC: 3.2 ± 0.07
  glutamate pEC50 in presence of PAM: 6.41 ± 0.08 ^b
mGlu2/4; PAM concentration −5 (log)
  fold shift of glutamate CRC: 2.8 ± 0.07 ^c
  glutamate pEC50 in presence of PAM: 6.36 ± 0.08 ^b
mGlu2/4; PAM concentration −5.5 (log)
  fold shift of glutamate CRC: 2.4 ± 0.13 ^c
  glutamate pEC50 in presence of PAM: 6.29 ± 0.06 ^b
mGlu2/4; PAM concentration −6 (log)
  fold shift of glutamate CRC: 1.7 ± 0.04
  glutamate pEC50 in presence of PAM: 6.13 ± 0.09 ^b
mGlu2/4; PAM concentration −6.5 (log)
  fold shift of glutamate CRC: 1.2 ± 0.05 ^c
  glutamate pEC50 in presence of PAM: 6.00 ± 0.09 ^b
mGlu2/4; PAM concentration −7 (log)
  fold shift of glutamate CRC: 1.2 ± 0.07
  glutamate pEC50 in presence of PAM: 5.99 ± 0.06
mGlu2/4; PAM concentration −8 (log)
  fold shift of glutamate CRC: 1.0 ± 0.07
  glutamate pEC50 in presence of PAM: 5.91 ± 0.11
mGlu4 homomers; CODA-RET
  max response (BRET) in presence of PAM: 0.050 ± 0.003
mGlu4 homomers; CODA-RET, mGlu4_L1/mGlu4_L2, mean ± SEM
  L-AP4 pEC50 in presence of PAM: 7.70 ± 0.01
mGlu4 homomers
  potentiation of L-AP4 responses: able to potentiate responses
mGlu2/4 heteromers; [8]
  max response (BRET) in presence of PAM: 0.032 ± 0.004
mGlu2/4 heteromers; CODA-RET, labeled mGlu2 and mGlu4 coexpressed, mean ± SEM
  L-AP4 pEC50 in presence of PAM: 7.66 ± 0.11
mGlu2/4 heteromers
  potentiation of L-AP4 responses: able to potentiate responses
[1]
  potentiation when mGlu2 and mGlu4 are coexpressed: induce potentiation regardless of mGlu2 expression
6-OHDA lesion models
  potentiation of the effects of subthreshold doses of L-DOPA: potentiate the effects of subthreshold doses of L-DOPA

## O=C(Nc1cc(Cl)cc(Cl)c1)[C@H]1CCCC[C@H]1C(=O)O [VU0155041]
[1]
  potentiation when mGlu2 and mGlu4 are coexpressed: induce potentiation regardless of mGlu2 expression

## Fc1ccc(Nc2n[nH]c3cccnc23)cc1Cl [VU0418506, N-(3-chloro-4-fluorophenyl)-1H-pyrazolo[4,3-b]pyridin-3-amine]
Human mGlu4
  direct allosteric agonist activity (compound added alone): does not exhibit direct allosteric agonist activity; also recorded: does not elicit activity in this assay in the absence of glutamate
Rat mGlu4
  EC50: 46.6 nM
Rat mGlu4; rat mGlu4, GIRK/thallium flux, mean ± SEM
  pEC50 (PAM potency): 7.34 ± 0.04
Rat mGlu4; read-out: EC50 (PAM potency), rat mGlu4, GIRK/thallium flux
  EC50: 46 nM
mGlu4; cells only expressing mGlu4
  potentiation of glutamate response: induced significant potentiation
mGlu4; PAM concentration −5 (log)
  glutamate pEC50 in presence of PAM: 5.87 ± 0.13 ^b
mGlu4; PAM concentration −5.5 (log)
  glutamate pEC50 in presence of PAM: 6.07 ± 0.21 ^b
mGlu4; PAM concentration −6 (log)
  glutamate pEC50 in presence of PAM: 5.93 ± 0.12 ^b
mGlu4; PAM concentration −6.5 (log)
  glutamate pEC50 in presence of PAM: 5.67 ± 0.14 ^b
mGlu4; PAM concentration −7 (log)
  glutamate pEC50 in presence of PAM: 5.55 ± 0.17 ^b
mGlu4; PAM concentration −8 (log)
  glutamate pEC50 in presence of PAM: 5.08 ± 0.07
mGlu2/4
  effect on the glutamate CRC: no effect on the glutamate CRC
mGlu2/4; PAM concentration −5.5 (log)
  glutamate pEC50 in presence of PAM: 6.02 ± 0.02
mGlu2/4; PAM concentration −6.5 (log)
  glutamate pEC50 in presence of PAM: 5.89 ± 0.07
mGlu2/4; PAM concentration −7 (log)
  glutamate pEC50 in presence of PAM: 5.87 ± 0.05
mGlu2/4; PAM concentration −8 (log)
  glutamate pEC50 in presence of PAM: 5.86 ± 0.08
mGlu4 homomers; CODA-RET
  max response (BRET) in presence of PAM: 0.047 ± 0.0004
mGlu4 homomers
  potentiation of L-AP4 responses: able to potentiate responses
mGlu2/4 heteromers; [8]
  max response (BRET) in presence of PAM: 0.021 ± 0.002
mGlu2/4 heteromers
  potentiation of L-AP4 responses: unable to potentiate L-AP4 responses
[2]
  doses with significant activity in reversing catalepsy: ≥ 3 mg/kg
[3]
  time after dosing for which sustained plasma and brain levels were observed: at least 6 h
[4]
  impairment of rotorod performance: did not observe any impairment
[5]; 3 mg/kg VU0418506 combined with 0.75 mg/kg L-DOPA
  reversal of forelimb asymmetry: statistically significant efficacy
[5]; 3 mg/kg alone
  reversal of forelimb asymmetry: inactive alone
[5]; 10 mg/kg administered alone, assessed after 30 min
  reversal of forelimb asymmetry: statistically significant reversals of forelimb asymmetry
[5]; 30 mg/kg administered alone, assessed after 30 min
  reversal of forelimb asymmetry: statistically significant reversals of forelimb asymmetry
[6]
  brain penetration: good brain penetration

## N[C@@H](Cc1ccc(O)c(O)c1)C(=O)O [L-DOPA]
[5]; 0.75 mg/kg alone
  reversal of forelimb asymmetry: inactive alone
[5]; 2.5 mg/kg dose
  reversal of forelimb asymmetry: completely reversed motor deficits

## Cc1cc(C)n(-c2cc(NC(=O)CN3CCN(C)CC3)nc(-c3ccco3)n2)n1 [compound 23, N-(6-(3,5-dimethyl-1H–pyrazol-1-yl)-2-(furan-2-yl)-pyrimidin-4-yl)-2-(4-methylpiperazin-1-yl)acetamide]
[7]
  reversal of haloperidol-induced catalepsy (positive control): robust reversal of haloperidol-induced catalepsy
